# In ChEMBL document CHEMBL2331269, “Design and synthesis of amphiphilic xanthone-based, membrane-targeting antimicrobials with improved membrane selectivity” (J Med Chem, 2013):
# Calls of active or inactive are those of the source. The rule behind the calls is not given here.
# Experiments:
# Staphylococcus aureus [1] = experiment: Antibacterial activity against methicillin-resistant Staphylococcus aureus clinical isolate DM21455 after 20 to 22 hrs by CLSI broth macro-dilution method; format: functional
# Staphylococcus aureus [2] = experiment: Antibacterial activity against Staphylococcus aureus ATCC 29213 after 20 to 22 hrs by CLSI broth macro-dilution method; format: functional
# [3] = Partition coefficient, log P of the compound by HPLC analysis; format: physicochemical; settings: octanol/water
# Outline: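 Partition coefficient measured by HPLC following OECD guidelines for the testing of chemicals.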
# [4] = Dissociation constant, pKa of the compound; format: physicochemical
# [5] = Hemolytic activity against rabbit erythrocytes after 60 mins by spectrophotometric analysis; format: ADME, cell-based, Oryctolagus cuniculus, Erythrocyte
# [6] = Selectivity ratio of HC50 for rabbit erythrocyte to MIC99 for methicillin-resistant Staphylococcus aureus clinical isolate DM21455; format: functional
# [7] = Selectivity ratio of HC50 for rabbit erythrocyte to MIC99 for Staphylococcus aureus ATCC 29213; format: functional
# Staphylococcus aureus [8] = experiment: Antibacterial activity against methicillin-resistant Staphylococcus aureus DR42412 obtained from sputum isolate after 20 to 22 hrs by CLSI broth macro-dilution method; format: functional
# Staphylococcus aureus [9] = experiment: Antibacterial activity against methicillin-resistant Staphylococcus aureus DM09808R assessed as log reduction in CFU at 0.5 X MIC to 4 X MIC after 24 hrs by surface-spread plate method relative to control; format: functional
# Staphylococcus aureus [10] = experiment: Antibacterial activity against methicillin-resistant Staphylococcus aureus DM21595 assessed as log reduction in CFU at 0.5 X MIC to 4 X MIC after 24 hrs by surface-spread plate method relative to control; format: functional
# Staphylococcus aureus [11] = experiment: Antibacterial activity against methicillin-resistant Staphylococcus aureus DM21455 assessed as log reduction in CFU at 0.5 X MIC to 4 X MIC after 24 hrs by surface-spread plate method relative to control; format: functional
# Staphylococcus aureus [12] = experiment: Antibacterial activity against methicillin-resistant Staphylococcus aureus DM09808R obtained from eye isolate after 20 to 22 hrs by CLSI broth macro-dilution method; format: functional
# Staphylococcus aureus [13] = experiment: Antibacterial activity against methicillin-resistant Staphylococcus aureus DM21595 obtained from wound isolate after 20 to 22 hrs by CLSI broth macro-dilution method; format: functional
# Staphylococcus aureus [14] = experiment: Antibacterial activity against methicillin-resistant Staphylococcus aureus DM42412 assessed as log reduction in CFU at 0.5 X MIC to 4 X MIC after 24 hrs by surface-spread plate method relative to control; format: functional
# [15] = Toxicity against New Zealand White rabbit corneal epithelium assessed as effect on wound closure at 50 ug/ml by Slit lamp photography relative to control; format: tissue-based, Oryctolagus cuniculus, Cornea; settings: in vivo
# Outline: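 A 5 mm corneal epithelial abrasion was made with a sterile trephine and the epithelium removed with a mini blade. Eyes were treated with saline, vancomycin 50 μg/mL, or agent 50 μg/mL. Wound closure was tracked over time from fluorescein-stained photographs of defect size.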
# Staphylococcus aureus [16] = experiment: Antibacterial activity against methicillin-resistant Staphylococcus aureus ATCC 700699 assessed as log reduction in CFU at 0.5 X MIC to 4 X MIC after 24 hrs by surface-spread plate method relative to control; format: functional
# Staphylococcus aureus [17] = experiment: Antibacterial activity against methicillin-resistant Staphylococcus aureus ATCC […] after 20 to 22 hrs by CLSI broth macro-dilution method; format: functional
# Pseudomonas aeruginosa = experiment: Antibacterial activity against Pseudomonas aeruginosa ATCC 27853 after 20 to 22 hrs by CLSI broth macro-dilution method; format: functional
# Klebsiella pneumoniae = experiment: Antibacterial activity against Klebsiella pneumoniae ATCC 10031 after 20 to 22 hrs by CLSI broth macro-dilution method; format: functional
# Staphylococcus aureus [18] = experiment: Antimicrobial activity against Staphylococcus aureus assessed as disruption of bacterial membrane at 10 uM by SYTOX green uptake assay; format: functional, organism-based
# Outline: (§1)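 S. aureus DM4001 treated with 10 μM agent and incubated with the membrane-impermeant nucleic-acid dye SYTOX Green. Permeabilization was read as increased fluorescence intensity and confirmed by fluorescence microscopy counting green-stained cells.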
# Staphylococcus aureus [19] = experiment: Antimicrobial activity against in Staphylococcus aureus assessed as disruption of bacterial membrane at 10 uM by fluorescence microscopy; format: functional, organism-based; outline: as §1
# Staphylococcus aureus [20] = experiment: Antibacterial activity against methicillin-resistant Staphylococcus aureus DM21595 assessed as log reduction in CFU at 0.5 X MIC to 4 X MIC after 8 hrs by surface-spread plate method relative to control; format: functional, organism-based
# Staphylococcus aureus [21] = experiment: Antibacterial activity against methicillin-resistant Staphylococcus aureus DM09808R assessed as log reduction in CFU at 0.5 X MIC to 4 X MIC after 8 hrs by surface-spread plate method relative to control; format: functional, organism-based
# Staphylococcus aureus [22] = experiment: Antibacterial activity against methicillin-resistant Staphylococcus aureus ATCC 700699 assessed as log reduction in CFU at 0.5 X MIC to 4 X MIC after 8 hrs by surface-spread plate method relative to control relative to control; format: functional, organism-based
# Staphylococcus aureus [23] = experiment: Antibacterial activity against methicillin-resistant Staphylococcus aureus DM21455 assessed as log reduction in CFU at 0.5 X MIC to 4 X MIC after 8 hrs by surface-spread plate method relative to control; format: functional, organism-based
# Staphylococcus aureus [24] = experiment: Antibacterial activity against methicillin-resistant Staphylococcus aureus DM42412 assessed as log reduction in CFU at 0.5 X MIC to 4 X MIC after 8 hrs by surface-spread plate method relative to control; format: functional, organism-based
SMILES,MIC99 (Staphylococcus aureus [1]) [µg/mL],MIC99 (Staphylococcus aureus [2]) [µg/mL],pKa [4],HC50 at 1 h [5] [µM],Selectivity ratio [6],Selectivity ratio [7],logP ([3]; read-out: logP),also measured
COc1c(OCCCCn2cccn2)cc2oc3cc(OCCCCn4cccn4)c(CC=C(C)C)c(O)c3c(=O)c2c1CC=C(C)C,> 200,> 200,2.52,> 200,–,–,–,logP [3]: 9.28
CCN(CC)CCCCCOc1cc2oc3cc(OCCCCCN(CC)CC)c(OC)c(CC=C(C)C)c3c(=O)c2c(O)c1CC=C(C)C,0.78,1.56,11,14,18,9,7.55,–
COc1c(OCCCCn2cncn2)cc2oc3cc(OCCCCn4cncn4)c(CC=C(C)C)c(O)c3c(=O)c2c1CC=C(C)C,> 200,> 200,2.2,> 200,–,–,–,logP [3]: 11.08
CCN(CC)CCCOc1cc2oc3cc(OCCCN(CC)CC)c(OC)c(CC=C(C)C)c3c(=O)c2c(O)c1CC=C(C)C,0.39,0.78,11,16.3,41.7,20.9,6.27,–
COc1c(OCCCCN2CCCCC2)cc2oc3cc(OCCCCN4CCCCC4)c(CC=C(C)C)c(O)c3c(=O)c2c1CC=C(C)C,1.56,0.78,11.2,19.3,12.3,24.7,6.93,–
CN[C@H](CC(C)C)C(=O)N[C@H]1C(=O)N[C@@H](CC(N)=O)C(=O)N[C@H]2C(=O)N[C@H]3C(=O)N[C@H](C(=O)N[C@H](C(=O)O)c4cc(O)cc(O)c4-c4cc3ccc4O)[C@H](O)c3ccc(c(Cl)c3)Oc3cc2cc(c3O[C@@H]2O[C@H](CO)[C@@H](O)[C@H](O)[C@H]2O[C@H]2C[C@](C)(N)[C@H](O)[C@H](C)O2)Oc2ccc(cc2Cl)[C@H]1O [VANCOMYCIN],0.78,–,–,–,–,–,–,MIC (Staphylococcus aureus [8]): 0.78 µg/mL; FC (Staphylococcus aureus [9]): 3; FC (Staphylococcus aureus [10]): 3; FC (Staphylococcus aureus [11]): 3; MIC (Staphylococcus aureus [12]): 0.39 µg/mL; MIC (Staphylococcus aureus [13]): 0.39 µg/mL; FC (Staphylococcus aureus [14]): 3; Activity [15]: Non-toxic; FC (Staphylococcus aureus [16]): 3; MIC (Staphylococcus aureus [17]): 6.25 µg/mL
COc1c(OCCCCN2CCOCC2)cc2oc3cc(OCCCCN4CCOCC4)c(CC=C(C)C)c(O)c3c(=O)c2c1CC=C(C)C,> 200,> 200,8.36,> 200,–,–,5.42,–
CCN(CC)CCCCCCOc1cc2oc3cc(OCCCCCCN(CC)CC)c(OC)c(CC=C(C)C)c3c(=O)c2c(O)c1CC=C(C)C,1.56,1.56,11,26.5,17,17,8.39,–
COc1c(O)cc2oc3cc(O)c(CC=C(C)C)c(O)c3c(=O)c2c1CC=C(C)C [MANGOSTIN],1.56,1.56,–,9,5.77,5.77,6.75,MIC (Pseudomonas aeruginosa): > 200 µg/mL; MIC (Klebsiella pneumoniae): > 200 µg/mL
COc1c(OCCCCBr)cc2oc3cc(OCCCCBr)c(CC=C(C)C)c(O)c3c(=O)c2c1CC=C(C)C,> 200,> 200,–,> 200,–,–,–,Activity (Staphylococcus aureus [18]): inactive; Activity (Staphylococcus aureus [19]): inactive
COc1c(OCCCCN2CCCC2)cc2oc3cc(OCCCCN4CCCC4)c(CC=C(C)C)c(O)c3c(=O)c2c1CC=C(C)C,1.56,1.56,11.3,25,16,16,6.63,–
CCCCCCCCCC(=O)N[C@@H](Cc1c[nH]c2ccccc12)C(=O)N[C@H](CC(N)=O)C(=O)N[C@@H](CC(=O)O)C(=O)N[C@@H]1C(=O)NCC(=O)N[C@@H](CCCN)C(=O)N[C@@H](CC(=O)O)C(=O)N[C@H](C)C(=O)N[C@@H](CC(=O)O)C(=O)NCC(=O)N[C@H](CO)C(=O)N[C@@H]([C@H](C)CC(=O)O)C(=O)N[C@@H](CC(=O)c2ccccc2N)C(=O)O[C@@H]1C,0.78,–,–,–,–,–,–,MIC (Staphylococcus aureus [8]): 0.195 µg/mL; Activity (Staphylococcus aureus [20]): inactive; MIC (Staphylococcus aureus [12]): 0.195 µg/mL; MIC (Staphylococcus aureus [13]): 0.78 µg/mL; Activity (Staphylococcus aureus [21]): inactive; Activity (Staphylococcus aureus [22]): inactive; Activity (Staphylococcus aureus [23]): inactive; MIC (Staphylococcus aureus [17]): 0.78 µg/mL; Activity (Staphylococcus aureus [24]): inactive
